In ChEMBL document CHEMBL3525942, “Disposition and metabolism of [14C]SB-649868, an orexin 1 and 2 receptor antagonist, in humans” (Drug Metab Dispos, 2011):
One block for each molecule: values may come before it.

How the values were obtained:
[1] = Drug level in human urine treated with [14C]SB-649868 at 30 mg, po single dose after 0 to 72 hrs by HPLC-MSn analysis; conditions: in vivo, 0-72 h
[2] = Drug level in human feces treated with [14C]SB-649868 at 30 mg, po single dose by HPLC-MSn analysis; conditions: in vivo
[3] = Drug excretion in human urine at 30 mg, po single dose measured at 0 to 168 hrs; assay type: ADME, organism-based; set-up: dosed compound name [14C]SB-649868; conditions: in vivo
Procedure, shortened: (§1)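 After one oral 30 mg [14C] dose in eight healthy men, urine was collected at 0–6, 6–12 and 12–24 h, then every 24 h to 216 h. Feces were collected every 24 h to 216 h and homogenized 1:1 with water. Radioactivity was counted by LSC in triplicate aliquots. Results given as cumulative % of dose, mean (S.D.).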

[4] = Drug excretion in human urine at 30 mg, po single dose measured at 0 to 6 hrs; assay type: ADME, organism-based; set-up: dosed compound name [14C]SB-649868; conditions: in vivo
Procedure, shortened: as §1

Homo sapiens [5] = assay: Total drug excretion in human at 30 mg, po single dose measured at 0 to 12 hrs; assay type: ADME, organism-based; set-up: dosed compound name [14C]SB-649868; conditions: in vivo
Procedure, shortened: as §1

[6] = Drug excretion in human urine at 30 mg, po single dose measured at 0 to 144 hrs; assay type: ADME, organism-based; set-up: dosed compound name [14C]SB-649868; conditions: in vivo
Procedure, shortened: as §1

Homo sapiens [7] = assay: Total drug excretion in human at 30 mg, po single dose measured at 0 to 24 hrs; assay type: ADME, organism-based; set-up: dosed compound name [14C]SB-649868; conditions: in vivo
Procedure, shortened: as §1

[8] = Drug excretion in human feces at 30 mg, po single dose measured at 0 to 96 hrs; assay type: ADME, organism-based; set-up: dosed compound name [14C]SB-649868; conditions: in vivo
Procedure, shortened: as §1

Homo sapiens [9] = assay: Total drug excretion in human at 30 mg, po single dose measured at 0 to 120 hrs; assay type: ADME, organism-based; set-up: dosed compound name [14C]SB-649868; conditions: in vivo
Procedure, shortened: as §1

[10] = Drug excretion in human urine at 30 mg, po single dose measured at 0 to 48 hrs; assay type: ADME, organism-based; set-up: dosed compound name [14C]SB-649868; conditions: in vivo
Procedure, shortened: as §1

[11] = Drug excretion in human feces at 30 mg, po single dose measured at 0 to 72 hrs; assay type: ADME, organism-based; set-up: dosed compound name [14C]SB-649868; conditions: in vivo
Procedure, shortened: as §1

Homo sapiens [12] = assay: Total drug excretion in human at 30 mg, po single dose measured at 0 to 168 hrs; assay type: ADME, organism-based; set-up: dosed compound name [14C]SB-649868; conditions: in vivo
Procedure, shortened: as §1

[13] = Drug excretion in human urine at 30 mg, po single dose measured at 0 to 216 hrs; assay type: ADME, organism-based; set-up: dosed compound name [14C]SB-649868; conditions: in vivo
Procedure, shortened: as §1

[14] = Drug excretion in human urine at 30 mg, po single dose measured at 0 to 96 hrs; assay type: ADME, organism-based; set-up: dosed compound name [14C]SB-649868; conditions: in vivo
Procedure, shortened: as §1

[15] = Drug excretion in human urine at 30 mg, po single dose measured at 0 to 12 hrs; assay type: ADME, organism-based; set-up: dosed compound name [14C]SB-649868; conditions: in vivo
Procedure, shortened: as §1

Homo sapiens [16] = assay: Total drug excretion in human at 30 mg, po single dose measured at 0 to 192 hrs; assay type: ADME, organism-based; set-up: dosed compound name [14C]SB-649868; conditions: in vivo
Procedure, shortened: as §1

Homo sapiens [17] = assay: Total drug excretion in human at 30 mg, po single dose measured at 0 to 72 hrs; assay type: ADME, organism-based; set-up: dosed compound name [14C]SB-649868; conditions: in vivo
Procedure, shortened: (§2)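 Healthy male volunteers (n=8) given single oral 30 mg (approx. 70 µCi) [14C]-labelled dose in a capsule with 160 ml water. Urine collected pre-dose, 0–6, 6–12, 12–24 h, then 24 h intervals to 216 h; feces at 24 h intervals to 216 h, homogenized 1:1 with water. Triplicate aliquots counted by LSC with quench correction and background subtraction; cumulative excretion expressed as % of dose.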

Homo sapiens [18] = assay: Total drug excretion in human at 30 mg, po single dose measured at 0 to 96 hrs; assay type: ADME, organism-based; set-up: dosed compound name [14C]SB-649868; conditions: in vivo
Procedure, shortened: as §2

Homo sapiens [19] = assay: Total drug excretion in human at 30 mg, po single dose measured at 0 to 144 hrs; assay type: ADME, organism-based; set-up: dosed compound name [14C]SB-649868; conditions: in vivo
Procedure, shortened: as §1

Homo sapiens [20] = assay: Total drug excretion in human at 30 mg, po single dose measured at 0 to 6 hrs; assay type: ADME, organism-based; set-up: dosed compound name [14C]SB-649868; conditions: in vivo
Procedure, shortened: as §2

[21] = Drug excretion in human feces at 30 mg, po single dose measured at 0 to 48 hrs; assay type: ADME, organism-based; set-up: dosed compound name [14C]SB-649868; conditions: in vivo
Procedure, shortened: as §1

Homo sapiens [22] = assay: Total drug excretion in human at 30 mg, po single dose measured at 0 to 216 hrs; assay type: ADME, organism-based; set-up: dosed compound name [14C]SB-649868; conditions: in vivo
Procedure, shortened: as §1

Homo sapiens [23] = assay: Tmax in human plasma assessed as total radioactivity at 30 mg, po single dose; assay type: ADME, organism-based; set-up: dosed compound name [14C]SB-649868; conditions: in vivo
Procedure, shortened: (§3)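 Eight healthy men given one oral capsule of [14C] drug, 30 mg (approx. 70 µCi), with 160 ml water. Blood in K-EDTA tubes from pre-dose to 96 h, chilled and spun at 4°C. Plasma read by LSC in triplicate 0.25 ml aliquots, quench-corrected and background-subtracted. Noncompartmental analysis: Cmax and tmax read from the data, t1/2 = ln2/λz, AUC by linear-up/log-down trapezoids. Geometric means.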

Homo sapiens [24] = assay: Cmax in human plasma assessed as total radioactivity at 30 mg, po single dose; assay type: ADME, organism-based; set-up: dosed compound name [14C]SB-649868; conditions: in vivo
Procedure, shortened: as §3

Homo sapiens [25] = assay: AUC (0 to infinity) in human plasma assessed as total radioactivity at 30 mg, po single dose; assay type: ADME, organism-based; set-up: dosed compound name [14C]SB-649868; conditions: in vivo
Procedure, shortened: as §3

[26] = Drug excretion in human urine at 30 mg, po single dose measured at 0 to 192 hrs; assay type: ADME, organism-based; set-up: dosed compound name [14C]SB-649868; conditions: in vivo
Procedure, shortened: as §1

[27] = Drug excretion in human urine at 30 mg, po single dose measured at 0 to 24 hrs; assay type: ADME, organism-based; set-up: dosed compound name [14C]SB-649868; conditions: in vivo
Procedure, shortened: as §1

Homo sapiens [28] = assay: Total drug excretion in human at 30 mg, po single dose measured at 0 to 48 hrs; assay type: ADME, organism-based; set-up: dosed compound name [14C]SB-649868; conditions: in vivo
Procedure, shortened: as §1

[29] = Drug excretion in human feces at 30 mg, po single dose measured at 0 to 192 hrs; assay type: ADME, organism-based; set-up: dosed compound name [14C]SB-649868; conditions: in vivo
Procedure, shortened: as §1

Homo sapiens [30] = assay: AUC (0 to t) in human plasma assessed as total radioactivity at 30 mg, po single dose; assay type: ADME, organism-based; set-up: dosed compound name [14C]SB-649868; conditions: in vivo
Procedure, shortened: as §3

[31] = Drug excretion in human urine at 30 mg, po single dose measured at 0 to 72 hrs; assay type: ADME, organism-based; set-up: dosed compound name [14C]SB-649868; conditions: in vivo
Procedure, shortened: as §1

[32] = Drug excretion in human urine at 30 mg, po single dose measured at 0 to 120 hrs; assay type: ADME, organism-based; set-up: dosed compound name [14C]SB-649868; conditions: in vivo
Procedure, shortened: as §1

[33] = Drug excretion in human feces at 30 mg, po single dose measured at 0 to 24 hrs; assay type: ADME, organism-based; set-up: dosed compound name [14C]SB-649868; conditions: in vivo
Procedure, shortened: as §1

Homo sapiens [34] = assay: Apparent half life in human plasma assessed as total radioactivity at 30 mg, po single dose; assay type: ADME, organism-based; set-up: dosed compound name [14C]SB-649868; conditions: in vivo
Procedure, shortened: as §3

[35] = Drug excretion in human feces at 30 mg, po single dose measured at 0 to 120 hrs; assay type: ADME, organism-based; set-up: dosed compound name [14C]SB-649868; conditions: in vivo
Procedure, shortened: as §1

[36] = Drug excretion in human feces at 30 mg, po single dose measured at 0 to 144 hrs; assay type: ADME, organism-based; set-up: dosed compound name [14C]SB-649868; conditions: in vivo
Procedure, shortened: as §1

[37] = Drug excretion in human feces at 30 mg, po single dose measured at 0 to 216 hrs; assay type: ADME, organism-based; set-up: dosed compound name [14C]SB-649868; conditions: in vivo
Procedure, shortened: as §1

[38] = Drug excretion in human feces at 30 mg, po single dose measured at 0 to 168 hrs; assay type: ADME, organism-based; set-up: dosed compound name [14C]SB-649868; conditions: in vivo
Procedure, shortened: as §1

- Compound recovery [1]: Below quantification limit
- Compound recovery [2]: 1.1%
Compound: Cc1nc(C(=O)N[C@@H](CCCC(=O)O)CNC(=O)c2cccc3occc23)c(-c2ccc(F)cc2)s1

- Compound recovery [1]: 0.6%
Compound: Cc1nc(C(=O)N2CCCC[C@H]2CNC(=O)c2cccc3oc(O)cc23)c(-c2ccc(F)cc2)s1

- Compound recovery [1]: Below quantification limit
- Compound recovery [2]: 0.7%
Compound: Cc1nc(C(=O)N2CCCC[C@H]2Cn2ccc3c(O)cccc3c2=O)c(-c2ccc(F)cc2)s1

- Radiolabel recovery [3]: 11.9%
- Radiolabel recovery [4]: 2.3%
- Radiolabel recovery (Homo sapiens [5]): 5.9%
- Radiolabel recovery [6]: 11.9%
- Radiolabel recovery (Homo sapiens [7]): 10.8%
- Radiolabel recovery [8]: 69.6%
- Radiolabel recovery (Homo sapiens [9]): 87.3%
- Radiolabel recovery [10]: 10.7%
- Radiolabel recovery [11]: 60%
- Radiolabel recovery (Homo sapiens [12]): 89.7%
- Radiolabel recovery [13]: 12%
- Radiolabel recovery [14]: 11.6%
- Radiolabel recovery [15]: 5.9%
- Radiolabel recovery (Homo sapiens [16]): 90.5%
- Radiolabel recovery (Homo sapiens [17]): 71.3%
- Radiolabel recovery (Homo sapiens [18]): 81.2%
- Radiolabel recovery (Homo sapiens [19]): 88.7%
- Radiolabel recovery (Homo sapiens [20]): 2.3%
- Radiolabel recovery [21]: 36.8%
- Radiolabel recovery (Homo sapiens [22]): 91.1%
- Radiolabel recovery (Homo sapiens [23]): 4 h
- Radiolabel recovery (Homo sapiens [24]): 1.66 ugequiv/ml
- Radiolabel recovery (Homo sapiens [25]): 37.3 ugequiv.hr/ml
- Radiolabel recovery [26]: 12%
- Radiolabel recovery [27]: 8.9%
- Radiolabel recovery (Homo sapiens [28]): 47.5%
- Radiolabel recovery [29]: 78.5%
- Radiolabel recovery (Homo sapiens [30]): 31 ugequiv.hr/ml
- Radiolabel recovery [31]: 11.3%
- Radiolabel recovery [32]: 11.7%
- Radiolabel recovery [33]: 1.9%
- Radiolabel recovery (Homo sapiens [34]): 39.3 h
- Radiolabel recovery [35]: 75.6%
- Radiolabel recovery [36]: 76.8%
- Radiolabel recovery [37]: 79.1%
- Radiolabel recovery [38]: 77.7%
Compound: C[14c]1nc(C(=O)N2CCCC[C@H]2CNC(=O)c2cccc3occc23)c(-c2ccc(F)cc2)s1
